Laboratory results reported in ChEMBL document CHEMBL1909525, “Synthesis and anticonvulsant activity of novel 2,6-diketopiperazine derivatives. Part 1: perhydropyrrole[1,2-a]pyrazines” (Eur J Med Chem, 2011).
The source made the active and inactive calls. The calls are words filed in the database; no cut-off is given here.

Legend:
[1] = system: Rattus norvegicus; assay: Anticonvulsant activity in po dosed albino Sprague-Dawley rat assessed as time needs to show peak effect for protection against maximal electroshock-induced seizure after 0.25 hrs; type: functional
Summary of the method: (§1)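 Rats dosed orally, compound in 0.5% methylcellulose. MES at 150 mA, 60 Hz, 0.2 s; scMET with pentylenetetrazole 70 mg/kg s.c. plus 30 min observation; rotorod for toxicity.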

[2] = system: Mus musculus; assay: Toxicity in albino Carworth Farms No.1 mouse assessed as sedation at 300 mg/kg, ip after 0.5 hrs by rotarod test; type: organism-based; design: dose 300 mg/kg, route intraperitoneal; settings: in vivo
Summary of the method: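 Mice (18–25 g) were given 30, 100 or 300 mg/kg i.p. in 0.5% (v/v) aqueous methylcellulose. Neurotoxicity was checked on a 6 r.p.m. rotorod 30 min and 4 h after dosing and scored as inability to keep equilibrium. Death following tonic extension and sedation were recorded as observations (number of animals/number tested).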

[3] = species: Rattus norvegicus; assay: Inhibition of voltage-gated sodium channel in Wistar rat cerebral prefrontal coronal slices assessed as decrease of […] current-induced current amplitude at 10 uM after 5 mins by whole cell voltage clamp method (reference value: 4.2%); design: scale not given: the % may be the effect or the level left
[4] = system: Mus musculus; assay: Anticonvulsant activity in albino Carworth Farms No.1 mouse assessed as protection against maximal electroshock-induced seizure at 300 mg/kg, ip after 0.5 hrs; type: functional, organism-based; design: dose 300 mg/kg
Summary of the method: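 Mouse MES test with compound given i.p. (30, 100 or 300 mg/kg) in 0.5% methylcellulose; tested at 0.5 and 4 h. Corneal stimulus of 50 mA at 60 Hz for 0.2 s, electrodes primed with 0.5% butacaine in 0.9% NaCl. Protection is abolition of hindlimb tonic extension; scored as protected/tested.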

[5] = system: Mus musculus; assay: Anticonvulsant activity in albino Carworth Farms No.1 mouse assessed as protection against electric-current for 3 secs-induced seizure at 75 mg/kg, ip after 0.25 hrs by 6Hz minimal clonic seizure test; type: functional, organism-based; design: dose 75 mg/kg
Summary of the method: (§2)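 6 Hz psychomotor seizure test in mice. Compound given i.p. as a suspension in 0.5% methylcellulose. Corneal stimulation at 32 mA, 0.2-ms monopolar rectangular pulses at 6 Hz for 3 s, from a constant-current device. Tests run 0.25–4 h after dosing. A mouse counted as protected if it resumed normal exploratory behaviour within 10 s; scored as protected/tested.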

[6] = system: Rattus norvegicus; assay: Anticonvulsant activity in po dosed albino Sprague-Dawley rat assessed as protection against maximal electroshock-induced seizure after 0.25 hrs; type: functional; summary of the method: as §1
[7] = species: Rattus norvegicus; assay: Inhibition of voltage-gated sodium channel in Wistar rat cerebral prefrontal coronal slices assessed as decrease of 10 Hz current-induced current amplitude at 10 to 100 uM after 5 mins by whole cell voltage clamp method
Summary of the method: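 Na+ currents recorded by whole-cell voltage clamp in dispersed mPFC cells from coronal prefrontal slices of 3-week-old male Wistar rats. TEA-based bath, pH 7.4. Trains of 100 pulses at 10 Hz, each a step to -20 mV after a -100 mV prepulse. Amplitude decline over the train compared between control and 5 min compound application; n = 3.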

[8] = system: Rattus norvegicus; assay: Toxicity in albino Sprague-Dawley rat pilocarpine-induced status epilepticus model assessed as change in body weight in protected rat at 65 mg/kg, ip measured after 24 hrs of time from first stage 3 seizures; type: organism-based; design: dose 65 mg/kg, route intraperitoneal; settings: in vivo
Summary of the method: (§3)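 Male albino Sprague-Dawley rats (150–180 g) received compound i.p., then a pilocarpine challenge immediately (0 min) or 30 min after treatment. The outcome was protection or no protection from seizures, scored as number protected/number tested. Average body weight change (g) ± S.E.M. was reported separately for protected and non-protected rats.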

[9] = species: Mus musculus; assay: Protective index, ratio of TD50 for albino Carworth Farms No.1 mouse to ED50 for albino Carworth Farms No.1 mouse by maximal electroshock-induced seizure test; type: functional
Summary of the method: (§4)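 Mouse quantification at the time of peak effect, compound given i.p. in 0.5% methylcellulose. Groups of at least eight mice received varied doses until at least two points fell between 100 and 0% response. PI = TD50/ED50 MES.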

[10] = system: Mus musculus; assay: Anticonvulsant activity in albino Carworth Farms No.1 mouse assessed as protection against subcutaneous metrazol-induced seizure at 100 mg/kg, ip after 0.5 hrs; type: functional, organism-based; design: dose 100 mg/kg
Summary of the method: (§5)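 Mouse scMET test. Compound given i.p. (30, 100 or 300 mg/kg) in 0.5% methylcellulose. Pentylenetetrazole 85 mg/kg (CD97) given s.c. at 0.5 or 4 h, then mice observed for 30 min. Protection is absence of clonic spasms; scored as protected/tested.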

[11] = system: Rattus norvegicus; assay: Anticonvulsant activity in albino Sprague-Dawley rat assessed as protection against pilocarpine-induced status epilepticus at 130 mg/kg, ip measured after time from first stage 3 seizures; type: functional, organism-based; design: dose 130 mg/kg
Summary of the method: (§6)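 Male albino Sprague-Dawley rats, 150–180 g. Compound given i.p., then a challenge dose of pilocarpine at 0 min or at 30 min. Outcome scored as protection or no protection from seizures (protected/tested), with body weight change recorded.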

[12] = Neurotoxicity in ip dosed albino Carworth Farms No.1 mouse assessed as motor impairment after 0.25 hrs by rotarod test; type: toxicity, organism-based; settings: Carworth Farms No.1 (albino), in vivo; summary of the method: as §4
[13] = system: Rattus norvegicus; assay: Toxicity in albino Sprague-Dawley rat pilocarpine-induced status epilepticus model assessed as change in body weight in protected rat at 130 mg/kg, ip measured after 24 hrs of time from first stage 3 seizures; type: organism-based; design: dose 130 mg/kg, route intraperitoneal; settings: in vivo; summary of the method: as §3
[14] = species: Rattus norvegicus; assay: Protective index, ratio of TD50 for albino Sprague-Dawley rat to ED50 for albino Sprague-Dawley rat by maximal electroshock-induced seizure test; type: functional
[15] = system: Mus musculus; assay: Anticonvulsant activity in albino Carworth Farms No.1 mouse assessed as protection against subcutaneous metrazol-induced seizure at 300 mg/kg, ip after 4 hrs; type: functional, organism-based; design: dose 300 mg/kg; summary of the method: as §5
[16] = system: Mus musculus; assay: Neurotoxicity in albino Carworth Farms No.1 mouse assessed as motor impairment at 100 mg/kg, ip after 0.5 hrs by rotarod test; type: toxicity, organism-based; design: dose 100 mg/kg, route intraperitoneal; settings: in vivo
Summary of the method: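 Rotorod neurotoxicity in mice at 6 r.p.m. Compound given i.p. (30, 100, 300 mg/kg) in 0.5% methylcellulose; tested at 30 min and 4 h. Impairment is inability to keep equilibrium on the rod for a given time; scored as impaired/tested.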

[17] = system: Rattus norvegicus; assay: Anticonvulsant activity in albino Sprague-Dawley rat assessed as protection against pilocarpine-induced status epilepticus at 65 mg/kg, ip measured after time from first stage 3 seizures; type: functional, organism-based; design: dose 65 mg/kg; summary of the method: as §6
[18] = species: Rattus norvegicus; assay: Activation of voltage-gated sodium channel in Wistar rat cerebral prefrontal coronal slices assessed as increase of 0.1 Hz current-induced current amplitude at 100 uM after 5 mins by whole cell voltage clamp method
Summary of the method: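 Whole-cell voltage clamp on mechanically dispersed mPFC cells from coronal prefrontal slices of 3-week-old male Wistar rats. Bath: TEA-OH 90, NaCl 30, HEPES 10, MgCl2 2, CaCl2 2, glucose 15 mM, pH 7.4. Na+ currents evoked at 0.1 Hz by a step to -20 mV (30 ms) after a -100 mV prepulse (1000 ms). Amplitude compared before and after 5 min compound application; n = 3.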

[19] = system: Mus musculus; assay: Anticonvulsant activity in albino Carworth Farms No.1 mouse assessed as protection against electric-current for 3 secs-induced seizure at 75 mg/kg, ip after 2 hrs by 6Hz minimal clonic seizure test; type: functional, organism-based; design: dose 75 mg/kg; summary of the method: as §2
[20] = system: Mus musculus; assay: Anticonvulsant activity in albino Carworth Farms No.1 mouse assessed as protection against subcutaneous metrazol-induced seizure at 30 mg/kg, ip after 0.5 hrs; type: functional, organism-based; design: dose 30 mg/kg; summary of the method: as §5
[21] = system: Rattus norvegicus; assay: Toxicity in albino Sprague-Dawley rat pilocarpine-induced status epilepticus model assessed as change in body weight in non-protected rat at 130 mg/kg, ip measured after 24 hrs of time from first stage 3 seizures; type: organism-based; design: dose 130 mg/kg, route intraperitoneal; settings: in vivo; summary of the method: as §3

For O=C1NC(=O)[C@@H]2CCCN2[C@H]1c1ccccc1, the Time [1] was 0.25 h, the Activity [2] was “Toxic” and the Activity [3] was 5.3%. The Activity [4] was “inactive”, the Activity [5] was “Active” and the ED50 [6] was 39.7 mg/kg. For the same compound, the inhibition [7] was “inactive”, the Activity [8] was 4.4 g and the “Ratio TD50/ED50” value [9] was 1.7. For the same compound, the Activity [10] was “inactive”, the Activity [11] was “Active” and the TD50 at 0.25 h [12] was 122 mg/kg. For the same compound, the Activity [13] was 12.5 g, the “Ratio TD50/ED50” value [14] was greater than 12.6 and the Activity [15] was “inactive”. The Activity [16] was “Non-toxic”, the Activity [17] was “Active” and the Activity [18] was 8.4%. For the same compound, the Activity [19] was “inactive”, the Activity [20] was “inactive” and the Activity [21] was -22.5 g.
